From PubChem
An excerpt weighted towards active compounds, which were near 3.8% of everything screened.
NPY2 pot ag: potentiators or agonists of human neuropeptide Y receptor Y2. P49146. cells expressing NPY-Y2, potentiator/agonist read-out. activation, % at 3.6 µM. hit rate 0.45% among 220,000. AID 1359; in the data active = activation above about 27%;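 note: cells stimulated with NPY near EC25 plus isoproterenol at EC100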
Target sequence (P49146 whole entry, looked up): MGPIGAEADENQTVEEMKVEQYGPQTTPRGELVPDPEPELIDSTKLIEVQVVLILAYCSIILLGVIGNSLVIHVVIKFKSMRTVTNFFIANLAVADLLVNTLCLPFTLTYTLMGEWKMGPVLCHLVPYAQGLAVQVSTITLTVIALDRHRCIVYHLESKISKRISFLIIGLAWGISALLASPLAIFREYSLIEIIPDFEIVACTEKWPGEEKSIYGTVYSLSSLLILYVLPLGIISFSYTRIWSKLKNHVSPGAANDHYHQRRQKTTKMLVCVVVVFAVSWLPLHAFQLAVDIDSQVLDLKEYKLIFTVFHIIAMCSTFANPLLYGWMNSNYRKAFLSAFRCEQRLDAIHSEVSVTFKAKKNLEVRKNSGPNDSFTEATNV
NPY-Y1 antag: NPY-Y1 (human) receptor antagonism; HEK293-CNG Y1 cells, membrane potential fluorescence; NPY at EC95, then isoproterenol; inhibition, % at 3.6 µM; hit rate 1% among 200,000; AID 1040;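 active = inhibition above the campaign mean inhibition of all tested compounds plus 3 SD, cut at about 20% in these data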
Target sequence (P25929 whole entry, looked up): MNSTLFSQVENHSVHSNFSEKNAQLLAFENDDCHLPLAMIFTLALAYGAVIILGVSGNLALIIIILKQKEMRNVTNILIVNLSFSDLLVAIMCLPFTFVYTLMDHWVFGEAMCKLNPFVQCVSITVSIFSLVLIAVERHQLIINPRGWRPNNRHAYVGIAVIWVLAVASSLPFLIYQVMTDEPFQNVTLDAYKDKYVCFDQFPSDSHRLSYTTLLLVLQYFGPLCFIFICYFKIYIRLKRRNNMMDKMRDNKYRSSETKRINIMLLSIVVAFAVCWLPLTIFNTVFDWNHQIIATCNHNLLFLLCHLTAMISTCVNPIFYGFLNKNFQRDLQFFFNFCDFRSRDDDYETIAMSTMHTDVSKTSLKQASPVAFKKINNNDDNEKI
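Material: HEK293 Y1/CNG channel cell line; also added: NPY (25 nM), isoproterenol (1 µM), Ro 20-1724 (25 µM); doses: one concentration, 3.6 µM, in 0.4% DMSO; schedule: compound incubation 1 h at room temperature, readout 45 min post-stimulation; technique: membrane potential fluorescence; measure: fluorescence ratio normalized to % inhibition between controls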
NPY-Y1 PAM-ag: human NPY-Y1 potentiation or agonism, primary screen | activation, % at 3.6 µM | P25929 | NPY-Y1 expressing cells, potentiator/agonist activation | hit rate 0.37% among 220,000; in the data active = activation above about 33%, passing the limit was not always enough;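 note: cells stimulated with NPY at EC10 then isoproterenol at EC100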
Insulin prom inh: TRM-6 insulin promoter activity inhibition; TRM-6 cells, insulin promoter-eGFP reporter, imaging; reporter expression induced with tamoxifen; inhibition, % at 2 µM; hit rate 0.9% among 130,000; AID 1273;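 active = inhibition above the mean plus 3 SD, with well images judged a real hit on visual review, cut at about 60% in these data, passing the limit was not always enough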
RAM network inh: inhibitors of the yeast RAM network; S. cerevisiae dse1pr::URA3 reporter, 5-FOA growth OD615, 2 d; analog-sensitive cbk1-as2 kinase mutant strain; inhibition, % at 50 µM; hit rate 1.8% among 190,000;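 active = inhibition above a set limit, 3 SD over mean compound inhibition, cut at about 8.4% in these data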;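 note: inhibition rescues growth on 5-FOA so higher OD means more RAM inhibition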
NPY Y2 blocker: antagonists of human neuropeptide Y receptor Y2; P49146; NPY-Y2 expressing cells, antagonist mode; inhibition, % at 2.7 µM; hit rate 0.99% among 140,000; AID 793
NPY1 antag conf: human NPY-Y1 antagonism, confirmation; shares compounds with NPY-Y1 antag; inhibition, % at 3.6 µM; hit rate 21% among 1,200; HEK293-CNG NPY-Y1, membrane potential fluorescence, cAMP; NPY challenge against isoproterenol-raised cAMP; AID 1254; in the data active = inhibition above about 20%
NPY2 antag ctr: human NPY-Y2 antagonism in NPY-Y1 counter-screen | shares compounds with NPY-Y1 antag | HEK293 NPY-Y2 CNG membrane potential fluorescence; cells given NPY, then isoproterenol | inhibition, % at 3.6 µM | hit rate 28% among 1,200 | AID 1255
NPY-Y1 confirm: human NPY-Y1 potentiation or agonism, confirmation; shares compounds with NPY-Y1 PAM-ag; cell-based NPY-Y1 potentiator/agonist assay; activation, % at 3.6 µM; hit rate 20% among 280; AID 1546; in the data active = activation above about 45%;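 note: cells challenged with NPY at its EC10 plus isoproterenol stimulus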
NPY-Y2 counter: potentiates or activates NPY-Y2, counter-screen for NPY-Y1 hits | HEK293-CNG cells, membrane-potential fluorescence (FLIPR), 1536-well | AID 1649 | activation, % at 3.6 µM | hit rate 20% among 280 | shares compounds with NPY-Y1 PAM-ag; in the data active = activation above about 33%
NPY-Y1 ag: human NPY-Y1 agonism as potentiator counter-screen; activation, % at 3.6 µM; AID 1697; HEK293 Y1-CNGC, membrane potential fluorescence, agonist mode; shares compounds with NPY-Y1 PAM-ag; hit rate 50% among 280;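 active = percent activation above the mean of DMSO-only control wells plus 3 SD of those wells, cut at about 18% in these data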;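 note: cells challenged with isoproterenol plus Ro 20-1724 with no NPY in test wells; Y1 agonism lowers isoproterenol-driven cAMP and reduces probe fluorescence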
NPY-Y2 agonist: counter-screen for NPY-Y1 potentiators or agonists: agonists of NPY-Y2; activation, % at 3.6 µM; hit rate 67% among 280; shares compounds with NPY-Y1 PAM-ag; HEK293 Y2-CNGC, membrane potential fluorescence, agonist mode;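 active = activation above the solvent-only control wells' mean plus 3 SD, cut at about 11% in these data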;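 note: agonism lowers cAMP so well fluorescence drops in active wells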
CNGC counter: CNG channel inhibition, counter-screen for NPY-Y1 potentiators | shares compounds with NPY-Y1 PAM-ag | HEK293-CNG parental, isoproterenol cAMP, membrane potential fluorescence | inhibition, % at 3.6 µM | hit rate 42% among 280;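 active = inhibition above the mean of stimulated solvent-only control wells plus 3 SD, cut at about 22% in these data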
Of the large screens only hits and unclear results are named; the others gave an inactive call (follow-up assays come after a bar, where shown). Cut-off read from the data, not from the text of the source, unless noted: active = inhibition above about 17%; inactive = the rest.

O=C1C=C(c2ccccc2)CC(/C=C/c2ccccc2)C1 (stereo not given)	NPY-Y1 antag 23 | NPY1 antag conf inactive | NPY2 antag ctr inactive
O=C(CSc1nc2ccccc2s1)NCCOc1ccccc1	none (no result: Insulin prom inh)
Cc1cccc(C)c1NC(=S)N(Cc1ccccc1)Cc1cccs1	NPY-Y1 antag 38.0, RAM network inh 9.5 (no result: NPY Y2 blocker) | NPY1 antag conf inactive | NPY2 antag ctr 20.1
CCOC(=O)N1CCN(C(=O)CSc2ccc(-c3ccccc3)nn2)CC1	none (no result: NPY Y2 blocker)
c1ccc(CSc2nnc(-c3ccco3)n2Cc2ccco2)cc1	none
OC(CNCc1ccc2c(c1)OCO2)COc1ccc(F)cc1 (stereo not given)	none (no result: NPY-Y1 antag, Insulin prom inh, RAM network inh, NPY Y2 blocker)
O=C(C1=C(O)C(=O)N(CCc2ccccc2)C1c1cccnc1)c1ccco1 (stereo not given)	none
CCc1c(C)sc(NC(=O)c2cccs2)c1C(=O)OC(C)C	NPY-Y1 antag 20.4 | NPY1 antag conf inactive | NPY2 antag ctr 18.4
CC(=O)Nc1ccc(S(=O)(=O)N(CCO)Cc2ccccc2)cc1	none
Cc1ccc(Nc2c(-c3ccc(N4CCOCC4)cc3)nc3ncccn23)cc1	none
O=C(NCc1ccccc1F)C1CCN(C(=O)c2sccc2-n2cccc2)CC1	none (no result: Insulin prom inh, NPY Y2 blocker)
O=C(CNC(=O)c1ccccc1Br)N/N=C/c1ccc(O)cc1	none (no result: Insulin prom inh, NPY Y2 blocker)
O=C1C=C(NCc2ccc(Cl)c(Cl)c2)CC1	none
CCC(C)C1C(C#N)=C(N)Oc2n[nH]c(-c3ccccc3)c21 (stereo not given)	NPY-Y1 PAM-ag 40 (no result: Insulin prom inh) | NPY-Y1 confirm inactive | NPY-Y2 counter inactive | NPY-Y1 ag 27 | NPY-Y2 agonist 23 | CNGC counter inactive
CC(OC(=O)c1ccc2c(=O)n3c(nc2c1)CCCCC3)C(N)=O (stereo not given)	none (no result: Insulin prom inh, NPY Y2 blocker)
Cc1ccc(N(C)S(=O)(=O)c2cccc(C(=O)Nc3nnc(C4CC4)s3)c2)cc1	none (no result: NPY Y2 blocker)
Cc1ccc(NC(=O)CSc2nc3ccccc3c(=O)n2CCCN2CCCCC2)cc1Cl	NPY-Y1 antag 22.8 (no result: NPY Y2 blocker) | NPY1 antag conf 45.0 | NPY2 antag ctr 55.1
Nc1nc(COc2ccc(F)cc2)nc(N2CCCCC2)n1	none (no result: Insulin prom inh, NPY Y2 blocker)
C/C(=N\Nc1ccc(C(=O)c2c(C)cc3ccccn23)cc1[N+](=O)[O-])c1ccc(O)cc1	NPY-Y1 PAM-ag 62 (no result: NPY-Y1 antag, Insulin prom inh, RAM network inh, NPY Y2 blocker) | NPY-Y1 confirm inactive | NPY-Y2 counter inactive | NPY-Y1 ag inactive | NPY-Y2 agonist 12 | CNGC counter inactive
Cc1ccc(S(=O)(=O)Nc2nc3ccccc3nc2Nc2cccc(S(=O)(=O)N3CCCC3)c2)cc1	NPY-Y1 PAM-ag 45 (no result: NPY Y2 blocker) | NPY-Y1 confirm 74 | NPY-Y2 counter 71 | NPY-Y1 ag 67 | NPY-Y2 agonist 65 | CNGC counter 44
N#CCN1CCC2(O)CCCCC2C1c1ccc2c(c1)OCO2 (stereo not given)	none (no result: NPY-Y1 antag, Insulin prom inh, RAM network inh, NPY Y2 blocker)
Cc1cccc(NC(=O)NNC(=O)c2cc(-c3ccccc3Cl)nc3ccccc23)c1	none
CCSc1cc(N2CCCC2)nc(-c2ccccc2)n1	none
CC(=O)OC1COC(OC2C(O)C(C)OC(OC3C(OC4CCC5(C)C(CCC6(C)C5CC=C5C7CC(C)(C)CCC7(C(=O)O)CCC56C)C4(C)CO)OCC(O)C3O)C2O)C(O)C1OC(C)=O (stereo not given)	NPY-Y1 antag 23, NPY-Y1 PAM-ag 60 (no result: Insulin prom inh, NPY Y2 blocker) | NPY1 antag conf 22 | NPY2 antag ctr inactive | NPY-Y1 confirm 83 | NPY-Y2 counter 68 | NPY-Y1 ag 58 | NPY-Y2 agonist 62 | CNGC counter 47
COc1ccc(-c2noc(CN3CCCCC3c3nccn3C)n2)cc1 (stereo not given)	NPY-Y1 antag 42.4 (no result: Insulin prom inh, NPY Y2 blocker) | NPY1 antag conf 29.5 | NPY2 antag ctr inactive
Cc1cc2ccccn2c1C(=O)c1ccc(N/N=C/c2ccc(C(=O)O)cc2)c([N+](=O)[O-])c1	none (no result: NPY-Y1 antag, Insulin prom inh, RAM network inh, NPY Y2 blocker)
CC1CCN(CCCn2c(SCC(=O)Nc3ccccc3Cl)nc3ccccc3c2=O)CC1	NPY-Y1 antag 31.3 (no result: NPY Y2 blocker) | NPY1 antag conf 24.7 | NPY2 antag ctr 23.8
CCN(CC)CCN(Cc1cc2cc(C)cc(C)c2[nH]c1=O)C(=S)NCc1ccco1	NPY-Y1 antag 21.0 | NPY1 antag conf inactive | NPY2 antag ctr inactive
CC1CCC(C(C)C)C(OCC(O)CN2CCCC(C)C2)C1 (stereo not given)	NPY-Y1 antag 28, NPY-Y1 PAM-ag 47 (no result: NPY Y2 blocker) | NPY1 antag conf 27 | NPY2 antag ctr 21 | NPY-Y1 confirm inactive | NPY-Y2 counter inactive | NPY-Y1 ag inactive | NPY-Y2 agonist 14 | CNGC counter inactive
CN1CCN(C(=S)NC(=O)c2cccc(S(=O)(=O)N(C)C)c2)CC1	none (no result: Insulin prom inh, NPY Y2 blocker)
Cc1cccc(NC(=S)NC(=O)c2cc(-c3ccccc3)nc3ccccc23)c1	NPY-Y1 antag 20.8 (no result: Insulin prom inh) | NPY1 antag conf inactive | NPY2 antag ctr 19.8
CCCCn1nnc(NC(=O)C(c2ccccc2)c2ccccc2)n1	NPY-Y1 PAM-ag 64 (no result: Insulin prom inh, NPY Y2 blocker) | NPY-Y1 confirm inactive | NPY-Y2 counter inactive | NPY-Y1 ag inactive | NPY-Y2 agonist inactive | CNGC counter inactive
Cc1ccc(-c2[nH]c3ccccc3c2SCCNC(=O)c2ccc(S(=O)(=O)N3CCOCC3)cc2)cc1	NPY-Y1 PAM-ag 48 | NPY-Y1 confirm inactive | NPY-Y2 counter inactive | NPY-Y1 ag inactive | NPY-Y2 agonist 11 | CNGC counter inactive
CCCCCCC(=O)Nc1nc(C)c(-c2csc(Nc3ccc(Cl)cc3)n2)s1	NPY-Y1 antag 24.9 | NPY1 antag conf inactive | NPY2 antag ctr inactive
